From ChEMBL document CHEMBL4219023, “Synthesis and biological activity of novel tert-amylphenoxyalkyl (homo)piperidine derivatives as histamine H3R ligands” (Bioorg Med Chem, 2017)
The source made the active and inactive calls. No cut-off for these calls is given here.

Key:
[1] = Drug level in pooled human liver microsomes treated with 50 uM 1-(5-(4-(tert-Pentyl)phenoxy)pentyl)azepane hydrogen oxalate after 2 hrs in presence of NADPH by LC/MS analysis; type: ADME, microsome
Method in brief: (§1)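 Pooled human liver microsomes (1 mg/ml) in 0.1 M Tris-HCl pH 7.4 with compound at 50 μM. After 5 min preincubation at 37 °C, reaction was started with NADPH regeneration system and run 2 h at 37 °C. Stopped with cold methanol and centrifuged. Supernatant analysed by UPLC-ESI tandem quadrupole MS.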

[2] = Safety index, ratio of compound IC50 to doxorubicin IC50 for HEK293 cells after 48 hrs by EZ4U non-radioactive cell proliferation assay; type: ADME, cell-based; settings: human, read-out: Ratio IC50
[3] = Drug metabolism in pooled human liver microsomes assessed as 2-(4-(5-(azepan-1-yl)pentyloxy)phenyl)propan-1-ol metabolite formation at 50 uM after 2 hrs in presence of NADPH by LC/MS analysis; type: ADME, microsome; method in brief: as §1
[4] = Safety index, ratio of compound IC50 to doxorubicin IC50 for human IMR32 cells after 48 hrs by EZ4U Non-radioactive cell proliferation assay; type: ADME, cell-based; settings: IMR-32 cells, read-out: Ratio IC50
HEK293 = test: Cytotoxicity against HEK293 cells assessed as reduction in cell viability after 48 hrs by EZ4U Non-radioactive cell proliferation assay; type: cell-based; settings: Homo sapiens, HEK293, 48 h
Method in brief: (§2)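 IMR-32 cells (2×10^4/well) or HEK-293 cells (1.5×10^4/well) in DMEM with 10% FBS were preincubated 24 h at 37 °C, 5% CO2. Compounds from 25 mM DMSO stocks were added at final 0.01–250 μM, with DMSO ≤1%. After 48 h, EZ4U label was added for 5 h and absorbance read at 492 nm.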

Histamine H3 receptor [5] = molecular target: T1, Histamine H3 receptor (Homo sapiens, UniProt Q9Y5N1); test: Displacement of [125I]Iodoproxyfan from recombinant human histamine H3 receptor expressed in CHOK1 cell membranes after 90 mins
T1 sequence (Q9Y5N1 whole entry): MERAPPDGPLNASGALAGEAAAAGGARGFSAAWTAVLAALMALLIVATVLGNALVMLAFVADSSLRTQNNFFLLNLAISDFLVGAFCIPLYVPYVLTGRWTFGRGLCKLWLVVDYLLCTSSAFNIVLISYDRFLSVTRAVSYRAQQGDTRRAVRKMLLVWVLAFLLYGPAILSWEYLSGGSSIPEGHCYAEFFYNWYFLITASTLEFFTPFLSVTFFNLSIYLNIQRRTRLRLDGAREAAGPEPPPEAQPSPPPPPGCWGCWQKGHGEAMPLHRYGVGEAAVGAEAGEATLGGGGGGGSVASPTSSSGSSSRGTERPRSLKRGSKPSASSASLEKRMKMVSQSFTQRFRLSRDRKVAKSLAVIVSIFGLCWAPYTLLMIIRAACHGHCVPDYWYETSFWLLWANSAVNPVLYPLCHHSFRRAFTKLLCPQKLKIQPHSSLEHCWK
Method in brief: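 Membranes of CHO-K1 cells expressing hH3R were incubated 90 min at 25 °C, shaken at 250 rpm, with [125I]iodoproxyfan (16–50 pM) and test compound. Nonspecific binding was defined with 1 μM imetit. Separation by filtration on PEI-treated GF/B filters. Ki obtained from IC50 by Cheng-Prusoff.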

IMR-32 = test: Cytotoxicity against human IMR32 cells assessed as reduction in cell viability after 48 hrs by EZ4U Non-radioactive cell proliferation assay; type: cell-based; settings: IMR-32, 48 h; method in brief: as §2
Mus musculus [6] = test: Anticonvulsant activity in CF-1 albino mouse assessed as protection against subcutaneous pentetrazole-induced seizures at 100 mg/kg, ip after 4 hrs; type: functional, organism-based
Mus musculus [7] = test: Neurotoxicity in CF-1 albino mouse at 30 mg/kg, ip after 4 hrs by rotarod test; type: toxicity, organism-based; settings: in vivo
Method in brief: (§3)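 Male CF-1 mice were dosed i.p. with compound suspended in 0.5% methylcellulose (30, 100 or 300 mg/kg). Neurotoxicity was scored by rotarod 0.5 h and 4 h after dosing, as animals showing toxicity/animals tested. Type of toxicity was noted, e.g. inability to grasp the rod, tremors, death.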

CYP3A4 = CYP3A4 (Homo sapiens, UniProt P08684); test: Activation of recombinant human CYP3A4 using Luciferin-BE as substrate at 25 uM in presence of NADPH by P450-Glo luminescence assay relative to control; type: ADME; settings: recombinant human CYP3A4, probe Luciferin-PPXE, in the assay text read “Luciferin-PPXE” for “Luciferin-BE”, read-out: Activity
CYP3A4, sequence (P08684 whole entry): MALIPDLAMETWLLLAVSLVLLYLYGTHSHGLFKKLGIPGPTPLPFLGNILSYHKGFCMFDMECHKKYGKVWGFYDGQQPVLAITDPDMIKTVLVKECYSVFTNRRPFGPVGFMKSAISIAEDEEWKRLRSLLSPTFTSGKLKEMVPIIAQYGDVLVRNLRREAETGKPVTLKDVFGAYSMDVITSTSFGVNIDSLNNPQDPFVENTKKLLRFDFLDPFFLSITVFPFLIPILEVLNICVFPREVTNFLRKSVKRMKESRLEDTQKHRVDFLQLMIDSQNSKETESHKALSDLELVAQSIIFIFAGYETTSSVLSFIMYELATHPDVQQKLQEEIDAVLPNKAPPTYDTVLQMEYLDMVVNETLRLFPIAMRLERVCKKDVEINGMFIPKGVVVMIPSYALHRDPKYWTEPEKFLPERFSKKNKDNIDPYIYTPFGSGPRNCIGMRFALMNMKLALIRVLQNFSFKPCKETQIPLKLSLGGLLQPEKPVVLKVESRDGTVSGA
Method in brief: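 Recombinant human CYP3A4 P450-Glo luminescence assay: enzyme converts luciferin substrate to D-luciferin, then firefly luciferase is added and light output read as a measure of CYP3A4 activity. Final ligand concentrations 0.025–25 μM.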

Mus musculus [8] = test: Anticonvulsant activity in CF-1 albino mouse assessed as protection against subcutaneous pentetrazole-induced seizures at 30 mg/kg, ip after 4 hrs; type: functional, organism-based
Mus musculus [9] = test: Anticonvulsant activity in CF-1 albino mouse assessed as protection against subcutaneous pentetrazole-induced seizures at 100 mg/kg, ip after 0.5 hrs; type: functional, organism-based
Mus musculus [10] = test: Anticonvulsant activity in CF-1 albino mouse assessed as protection against subcutaneous pentetrazole-induced seizures at 30 mg/kg, ip after 0.5 hrs; type: functional, organism-based
Mus musculus [11] = test: Anticonvulsant activity in CF-1 albino mouse assessed as protection against maximal electroshock-induced seizures at 100 mg/kg, ip after 0.5 hrs; type: functional, organism-based
Method in brief: (§4)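 Male CF-1 albino mice received compound i.p. as a suspension in 0.5% methylcellulose (30, 100 or 300 mg/kg). Maximal electroshock seizure test read 0.5 h and 4 h after dosing. Result given as animals protected/animals tested.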

Mus musculus [12] = test: Anticonvulsant activity in CF-1 albino mouse assessed as protection against maximal electroshock-induced seizures at 30 mg/kg, ip after 4 hrs; type: functional, organism-based; method in brief: as §4
Mus musculus [13] = test: Anticonvulsant activity in CF-1 albino mouse assessed as protection against maximal electroshock-induced seizures at 30 mg/kg, ip after 0.5 hrs; type: functional, organism-based; method in brief: as §4
[14] = Lipophilicity of compound by RP-TLC analysis; type: physicochemical; settings: methanol:acetic acid:water
Method in brief: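 Reversed-phase TLC on RP-18 plates with methanol:acetic acid:water mobile phase (acid constant at 10%, methanol 85–55% in 5% steps). Spots visualised with iodine. RM values were derived from Rf and extrapolated to zero methanol to give RM0.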

Mus musculus [15] = test: Neurotoxicity in CF-1 albino mouse at 30 mg/kg, ip after 0.5 hrs by rotarod test; type: toxicity, organism-based; settings: in vivo; method in brief: as §3
Mus musculus [16] = test: […] in po dosed mouse brain assessed as activation in HA release measured after 90 mins; type: functional; settings: 1.5 h
Mus musculus [17] = test: Neurotoxicity in CF-1 albino mouse assessed as death at 300 mg/kg, ip after 4 hrs by rotarod test; type: toxicity, organism-based; settings: in vivo
Method in brief: (§5)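 Anticonvulsant Screening Program (NINDS) Phase 1 neurotoxicity screen in male albino CF-1 mice. Compounds were given i.p. as suspensions in 0.5% methylcellulose at 30, 100 and/or 300 mg/kg, and animals were observed 0.5 h and 4 h after dosing. The rotarod test was scored as number of animals showing toxicity over number tested, with the kind of toxicity recorded: inability to grasp rotorod, death, diarrhea, continuous seizure activity, loss of righting reflex, myoclonic jerks or tremors.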

Mus musculus [18] = test: Neurotoxicity in CF-1 albino mouse at 100 mg/kg, ip after 0.5 hrs by rotarod test; type: toxicity, organism-based; settings: in vivo; method in brief: as §5
Mus musculus [19] = test: Anticonvulsant activity in CF-1 albino mouse assessed as protection against maximal electroshock-induced seizures at 300 mg/kg, ip after 0.5 hrs; type: functional, organism-based; method in brief: as §4
Mus musculus [20] = test: Neurotoxicity in CF-1 albino mouse assessed as death at 100 mg/kg, ip after 4 hrs by rotarod test; type: toxicity, organism-based; settings: in vivo; method in brief: as §5
Mus musculus [21] = test: Neurotoxicity in CF-1 albino mouse assessed as unable to grasp at 100 mg/kg, ip after 0.5 hrs by rotarod test; type: toxicity, organism-based; settings: in vivo; method in brief: as §5
Mus musculus [22] = test: Anticonvulsant activity in CF-1 albino mouse assessed as protection against maximal electroshock-induced seizures at 100 mg/kg, ip after 4 hrs; type: functional, organism-based; method in brief: as §4
Mus musculus [23] = test: Anticonvulsant activity in CF-1 albino mouse assessed as protection against subcutaneous pentetrazole-induced seizures at 300 mg/kg, ip after 0.5 hrs; type: functional, organism-based
Mus musculus [24] = test: Neurotoxicity in CF-1 albino mouse assessed as death at 300 mg/kg, ip after 0.5 hrs by rotarod test; settings: in vivo
Mus musculus [25] = test: Anticonvulsant activity in CF-1 albino mouse assessed as protection against subcutaneous pentetrazole-induced seizures at 300 mg/kg, ip after 4 hrs; type: functional, organism-based
Mus musculus [26] = test: Neurotoxicity in CF-1 albino mouse assessed as continuous seizure activity at 300 mg/kg, ip after 0.5 hrs by rotarod test; type: toxicity, organism-based; settings: in vivo; method in brief: as §5
Mus musculus [27] = test: Neurotoxicity in CF-1 albino mouse assessed as death at 300 mg/kg, ip after 0.5 hrs by rotarod test; type: toxicity, organism-based; settings: in vivo; method in brief: as §5
Mus musculus [28] = test: Neurotoxicity in CF-1 albino mouse assessed as diarrhea at 300 mg/kg, ip after 0.5 hrs by rotarod test; type: toxicity, organism-based; settings: in vivo; method in brief: as §5
Histamine H3 receptor [29] = molecular target: T1, Histamine H3 receptor; test: Displacement of [3H]Nalpha-Methylhistamine from recombinant human histamine H3 receptor expressed in HEK293 cell membranes after 90 mins by liquid scintillation counting analysis
Mus musculus [30] = test: Neurotoxicity in CF-1 albino mouse assessed as continuous seizure activity at 100 mg/kg, ip after 0.5 hrs by rotarod test; type: toxicity, organism-based; settings: in vivo; method in brief: as §5
Mus musculus [31] = test: Neurotoxicity in CF-1 albino mouse assessed as tremor at 30 mg/kg, ip after 0.5 hrs by rotarod test; type: toxicity, organism-based; settings: in vivo, 100 mg/kg, in the assay text read “100 mg/kg” for “30 mg/kg”; method in brief: as §3
Mus musculus [32] = test: Neurotoxicity in CF-1 albino mouse assessed as diarrhea at 100 mg/kg, ip after 0.5 hrs by rotarod test; type: toxicity, organism-based; settings: in vivo; method in brief: as §5
Mus musculus [33] = test: Neurotoxicity in CF-1 albino mouse at 100 mg/kg, ip after 4 hrs by rotarod test; type: toxicity, organism-based; settings: in vivo; method in brief: as §3
Mus musculus [34] = test: Neurotoxicity in CF-1 albino mouse at 300 mg/kg, ip after 4 hrs by rotarod test; type: toxicity, organism-based; settings: in vivo; method in brief: as §5
Mus musculus [35] = test: Neurotoxicity in CF-1 albino mouse assessed as unable to grasp at 30 mg/kg, ip after 0.5 hrs by rotarod test; type: toxicity, organism-based; settings: in vivo, 100 mg/kg, in the assay text read “100 mg/kg” for “30 mg/kg”; method in brief: as §3

Row | Structure (SMILES) | Ki (Histamine H3 receptor [5]) | Activity (Mus musculus [6]) | Activity (Mus musculus [7]) | Activity (Mus musculus [8]) | Activity (Mus musculus [9]) | Activity (Mus musculus [10]) | Activity (Mus musculus [11]) | Activity (Mus musculus [12]) | Activity (Mus musculus [13]) | Rm [14] | Activity (Mus musculus [19]) | Activity (Mus musculus [22]) | Activity (Mus musculus [24]) | further results
1 | CC(CO)c1ccc(OCCCCCN2CCCCCC2)cc1 (centres undefined) | – | – | – | – | – | – | – | – | – | – | – | – | – | Drug uptake [1]: Active
2 | CCC(C)(C)c1ccc(OCCCCCN2CCCCCC2)cc1.O=C(O)C(=O)O | 21.4 nM | inactive | Non-Toxic | inactive | inactive | inactive | Active | inactive | Active | 2.389 | – | – | – | selectivity ratio at 48 h [2]: 50 to 90; Drug metabolism [3]: Metabolite_Detected; selectivity ratio at 48 h [4]: > 1000; IC50 (HEK293): 39400 nM; IC50 (IMR-32): 12300 nM; activity at 25 µM (CYP3A4): 76%; Activity (Mus musculus [15]): Non-Toxic
3 | Clc1ccc(CCCOCCCN2CCCCC2)cc1 [PITOLISANT] | – | – | – | – | – | – | – | – | – | – | – | – | – | ED50 (Mus musculus [16]): 1.5 mg/kg
4 | CCC(C)(C)c1ccc(OCCCCCCCCN2CCC(C)CC2)cc1.O=C(O)C(=O)O | 308 nM | inactive | – | inactive | inactive | inactive | – | inactive | Active | – | Active | Active | Toxic | Activity (Mus musculus [17]): Toxic; Activity (Mus musculus [18]): Toxic; Activity (Mus musculus [20]): Toxic; Activity (Mus musculus [21]): Toxic; Activity (Mus musculus [23]): inactive; Activity (Mus musculus [25]): inactive
5 | CCC(C)(C)c1ccc(OCCCCN2CCC(C)CC2)cc1.O=C(O)C(=O)O | – | – | Non-Toxic | inactive | Active | inactive | Active | inactive | Active | – | – | inactive | Toxic | Activity (Mus musculus [26]): Toxic; Activity (Mus musculus [27]): Toxic; Activity (Mus musculus [28]): Toxic; Activity (Mus musculus [23]): Active; Ki (Histamine H3 receptor [29]): 238 nM
6 | CCC(C)(C)c1ccc(OCCCCCCN2CCCC(C)C2)cc1.O=C(O)C(=O)O (centres undefined) | 33.8 nM | inactive | Non-Toxic | inactive | inactive | inactive | Active | inactive | Active | 2.521 | Active | Active | Toxic | Activity (Mus musculus [30]): Toxic; Activity (Mus musculus [31]): Toxic
7 | CCC(C)(C)c1ccc(OCCCCN2CCCCCC2)cc1.O=C(O)C(=O)O | – | – | Non-Toxic | – | – | – | Active | inactive | inactive | 2.292 | – | Active | Toxic | Activity (Mus musculus [27]): Toxic; Activity (Mus musculus [28]): Toxic; Activity (Mus musculus [32]): Toxic; Ki (Histamine H3 receptor [29]): 68 nM
8 | CCC(C)(C)c1ccc(OCCCCCCCN2CCCCC2)cc1.O=C(O)C(=O)O | 55 nM | inactive | Non-Toxic | inactive | inactive | inactive | Active | inactive | inactive | 2.624 | Active | inactive | Toxic | Activity (Mus musculus [33]): Non-Toxic; Activity (Mus musculus [34]): Non-Toxic; Activity (Mus musculus [21]): Toxic
9 | CCC(C)(C)c1ccc(OCCCCCCN2CCCCCC2)cc1.O=C(O)C(=O)O | 41.2 nM | inactive | Non-Toxic | inactive | inactive | inactive | Active | inactive | inactive | 2.567 | – | inactive | Toxic | Activity (Mus musculus [35]): Toxic
